# Bioassay records from PubChem.
# The list is not random: actives were taken first. Their share in the collection is about 2.6%.
# EP2 antag: inhibitors of human EP2 prostaglandin E2 receptor; hit rate 0.52% among 260,000; P43116; inhibition, % at 25 µM; C6 glioma cells expressing human EP2, cAMP TR-FRET; cells stimulated with saturating PGE2;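 active = percent inhibition above 40 after rounding to a whole number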;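 note: rat C6 glioma host cells with rolipram phosphodiesterase inhibitor present; the protocol text gives 20 µM as final concentration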
# Target sequence (P43116 whole entry, looked up): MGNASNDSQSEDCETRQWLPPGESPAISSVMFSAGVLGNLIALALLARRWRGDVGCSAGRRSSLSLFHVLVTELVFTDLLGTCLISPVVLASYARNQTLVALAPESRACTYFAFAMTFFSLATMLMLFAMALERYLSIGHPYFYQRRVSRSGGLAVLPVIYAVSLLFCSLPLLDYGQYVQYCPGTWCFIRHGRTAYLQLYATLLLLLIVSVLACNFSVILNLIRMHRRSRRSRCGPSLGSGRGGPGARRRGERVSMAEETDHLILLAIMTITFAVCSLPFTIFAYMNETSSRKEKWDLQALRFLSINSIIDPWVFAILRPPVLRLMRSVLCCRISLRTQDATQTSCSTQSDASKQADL
# EP2 modulator: modulators of human EP2 prostaglandin E2 receptor; induction, % at 25 µM; hit rate 0.83% among 260,000; EP2-expressing cells, cAMP HTRF FRET, PGE2 co-stimulation; P43116;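 active = compounds whose cAMP rise, as percent of the full-agonist control response, exceeds 60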;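 note: rat C6 glioma line stably carrying human EP2 under a CMV promoter; the protocol text gives 20 µM as final concentration; 100% = response of wells given 1 µM PGE2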
# Exocytosis inh: lytic granule exocytosis inhibition. TALL-104 LAMP-1 surface exposure, flow cytometry; cells stimulated with thapsigargin and PMA. inhibition, % at 10 µM. hit rate 0.66% among 360,000. AID 651702;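 active = inhibition above about 55%, limit read from the data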
# MC4R barr agon: agonists of human melanocortin 4 receptor (MC4R) beta-arrestin; U2OS MC4R beta-arrestin complementation, luminescence; percent of melanotan II response, DMSO zero; hit rate 0.98% among 360,000; activation, % at 8.9 µM;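 active = activation above a per-plate cutoff, the mean activation of sample wells on that plate plus 3 SD, cut at about 8% in these data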
# MC4R antagonist: blocks human MC4R cAMP signaling; P32245; MC4R-expressing cells, MTII-stimulated cAMP, LANCE TR-FRET; inhibition, % at 6.5 µM; hit rate 0.48% among 360,000;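 active = inhibition above its plate's cutoff, the mean of tested wells on that plate plus 3 SD, cut at about 29% in these data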;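 note: 0% = Melanotan II alone and 100% = Melanotan II plus saturating MCL0020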
#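 System – human MC4R-expressing U2OS cells · Also added – Melanotan II · Dosing – one concentration, 6.5 µM nominal · Timing – 30-min compound, 1-h challenge, 1-h detection, room temperature · Measured by – Eu-cAMP/anti-cAMP TR-FRET, emission 671 nm · Replicates – singlicate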
# T cell modulator: T cell immune modulation candidate | AID 2052 | 2C CD8+ T cell-vesicle binding, flow cytometry; stronger effect = lower value | hit rate 0.068% among 330,000 | response (vesicle binding), % at 7 µM;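 active = response, share of CD8 T cells binding vesicles, and their 90th percentile fluorescence all below set limits, cut at about 80% in these data, passing the limit was not always enough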;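 note: values below 100% mean blocked vesicle binding to the CD8+ T cells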
#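 Incubation: binding step 1.5 h, 37 °C, antibody labelling 20 min, ice; system: murine 2C transgenic CD8+ T lymphocytes; technique: cytometric PE anti-B7-1 and Alexa647 anti-CD8 signals after 1% paraformaldehyde fixation; also added: QL9-charged Drosophila Ld/ICAM-1/B7-1 vesicles; control set: naked versus QL9-loaded vesicles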
# An asterisk follows results filed as active; i = inactive; . = not tested or not shown.
SMILES,EP2 antag,EP2 modulator,Exocytosis inh,MC4R barr agon,MC4R antagonist,T cell modulator
COc1cc(OC)c(C(=O)OCC(=O)NC2CCCC2)cc1OC,.,.,4,-2,0,238
CC(NC(=O)Nc1ccccn1)N1C(=O)C2C3C=CC(C3)C2C1=O (configuration not stated),19,27,-3,-1,0,190
CCC(=O)Nc1sc2c(c1C#N)CCCCC2,13,62*,-2,1,0,436
Cc1cc2nc(CCN3CCOCC3)n(S(=O)(=O)c3ccc(C(C)(C)C)cc3)c2cc1C,2,61*,-1,-2,1,325
CC1=C(C(=O)N(C(C)C)C(C)C)CC(CC(=O)NC2CCCC2)C(=O)N1CCC1=CCCCC1 (configuration not stated),.,.,0,.,.,.
O=C(Nc1cccc(-c2cnc3ccccc3n2)c1)c1cccc(NC(=O)c2ccco2)c1,12,-40,4,35*,-1,245
COc1cccc(CN2C(=O)c3ccccc3S2(=O)=O)c1,.,.,-10,0,7,259
CCc1nnc(NC(=O)Cn2c(=O)oc3ccccc32)s1,10,22,1,-2,-2,161
CC(C)(C)NC(=O)CSc1nc2cc3c(cc2cc1Cc1ccccc1)OCO3,10,81*,.,.,.,.
CCOc1ccc(-n2c(=S)sc3c(=O)[nH]c(SCC(=O)N4CCC(C)CC4)nc32)cc1,-2,62*,-2,0,3,343
COC(=O)C1=CN(C2CC2)C=C(C(=O)OC)C1c1ccc(C(=O)OC)cc1,5,61*,-1,0,8,731
Cc1ccc2cccc(NC(=O)C(F)(F)F)c2n1,4,.,5,-1,4,222
COc1cc(-c2cc(C(=O)Nc3ccccc3N3CCOCC3)c3ccccc3n2)cc(OC)c1OC,3,23,-4,1,6,172
Nc1ccccc1SCc1ccccc1Cl,14,5,-3,0,1,273
COc1ccc([N+](=O)[O-])cc1N(CC(O)CN(CC(C)C)CC(C)C)S(=O)(=O)c1ccccc1 (configuration not stated),10,18,9,1,12,239
COCCOC(=O)C1=C(C)NC(SCC(=O)NC(C)(C)C)=C(C#N)C1c1ccco1 (configuration not stated),37,10,-1,1,6,.
Cc1ccc(NC(=O)CCCSc2nc3ccccc3[nH]2)cc1,9,-49,0,-1,8,239
CC1(c2ccccc2)CC(c2ccccc2)=Nc2nonc2N1 (configuration not stated),14,34,1,-1,6,150
CCCc1nn(C)c(C(=O)Nc2ccc3ccccc3c2)c1Cl,3,-54,0,9.4*,14,i
C/C(N[O-])=C(\C)[N+]([O-])=[Cu].C/C(N[O-])=C(\C)[N+]([O-])=[Cu].CC(=N\[O-])/C(C)=N/[O-].CC(=N\[O-])/C(C)=N/[O-],56*,-16,.,.,.,.
Cc1c2cccc(Sc3ccccc3)c2c2c3c(cccc13)[S+](c1ccccc1)C2 (configuration not stated),42*,25,.,.,.,.
COC(=O)c1ccc(C2C(Oc3ccccc3)C(=O)N2CCc2ccc(OC)c(OC)c2)cc1 (configuration not stated),5,25,-3,8.9*,6,732
CNc1nc(-c2ccc(OC)cc2)c(-c2ccc(OC)cc2)s1,2,-4,5,-1,-1,572
CCOC(=O)c1sc(Nc2ccccc2)nc1C,12,39,-2,2,3,402
CCC(C)(C)c1ccc(OCCCC[n+]2cccc(C)c2)c(C(C)(C)CC)c1,12,-62,14,19*,11,.
CC(C)CCC[C@@H](C)[C@@H]1CC[C@@H]2[C@H]3CC[C@H]4C[C@@H](N)CC[C@]4(C)[C@@H]3CC[C@]21C,41*,-17,.,.,.,.
CCNC(=O)CC1C(=O)N(C)C(=S)N1NC(=O)c1ccc(Cl)cc1 (configuration not stated),15,-7,0,0,5,316
CC(=O)N1c2ccccc2C2(O)N=C(C)SC12 (configuration not stated),42*,-90,-5,0,6,199
O=C(c1ccccc1)N(NC(=O)C(O)(c1ccccc1)c1ccccc1)c1cccc(F)c1,4,10,-3,-2,3,228
Cc1ccc2cc(CN(Cc3ccco3)C(=O)NC3CCCCC3)c(=O)[nH]c2c1C,6,61*,-8,-1,4,452
